In ChEMBL document CHEMBL1147539, “Synthesis and biological evaluation of novel, selective, nonsteroidal glucocorticoid receptor antagonists” (Bioorg Med Chem Lett, 2004):
pIC50: −log10 of the molar value.

How the values were obtained:
Estrogen receptor = molecular target: T1, Estrogen receptor (Homo sapiens, UniProt P03372); assay: Displacement of [3H]estradiol from human estrogen receptor alpha
T1 sequence (P03372 whole entry): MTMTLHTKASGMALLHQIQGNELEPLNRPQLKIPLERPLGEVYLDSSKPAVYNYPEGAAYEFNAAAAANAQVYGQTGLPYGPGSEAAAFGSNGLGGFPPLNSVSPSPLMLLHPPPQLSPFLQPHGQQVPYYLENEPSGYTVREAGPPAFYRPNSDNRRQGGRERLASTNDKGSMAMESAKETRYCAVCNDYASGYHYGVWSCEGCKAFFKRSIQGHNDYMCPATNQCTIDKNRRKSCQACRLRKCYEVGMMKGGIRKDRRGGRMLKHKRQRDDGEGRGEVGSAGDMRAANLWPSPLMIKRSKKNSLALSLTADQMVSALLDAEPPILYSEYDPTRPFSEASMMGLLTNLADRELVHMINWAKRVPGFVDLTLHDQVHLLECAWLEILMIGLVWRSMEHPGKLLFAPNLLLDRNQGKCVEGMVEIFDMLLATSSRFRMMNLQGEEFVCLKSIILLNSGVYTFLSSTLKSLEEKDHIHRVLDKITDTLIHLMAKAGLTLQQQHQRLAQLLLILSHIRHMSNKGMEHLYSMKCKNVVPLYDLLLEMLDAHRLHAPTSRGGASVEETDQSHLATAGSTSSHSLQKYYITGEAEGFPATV
Method in brief: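 Human steroid receptor (PR, MR, AR, ERα) binding measured by radioligand displacement, with IC50s determined in duplicate. Values without a range come from a single experiment, and values with a range are geometric means of repeat experiments.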

Androgen receptor = molecular target: T2, Androgen receptor (Homo sapiens, UniProt P10275); assay: Displacement of [3H]mibolerone from human Androgen receptor
T2 sequence (P10275 whole entry): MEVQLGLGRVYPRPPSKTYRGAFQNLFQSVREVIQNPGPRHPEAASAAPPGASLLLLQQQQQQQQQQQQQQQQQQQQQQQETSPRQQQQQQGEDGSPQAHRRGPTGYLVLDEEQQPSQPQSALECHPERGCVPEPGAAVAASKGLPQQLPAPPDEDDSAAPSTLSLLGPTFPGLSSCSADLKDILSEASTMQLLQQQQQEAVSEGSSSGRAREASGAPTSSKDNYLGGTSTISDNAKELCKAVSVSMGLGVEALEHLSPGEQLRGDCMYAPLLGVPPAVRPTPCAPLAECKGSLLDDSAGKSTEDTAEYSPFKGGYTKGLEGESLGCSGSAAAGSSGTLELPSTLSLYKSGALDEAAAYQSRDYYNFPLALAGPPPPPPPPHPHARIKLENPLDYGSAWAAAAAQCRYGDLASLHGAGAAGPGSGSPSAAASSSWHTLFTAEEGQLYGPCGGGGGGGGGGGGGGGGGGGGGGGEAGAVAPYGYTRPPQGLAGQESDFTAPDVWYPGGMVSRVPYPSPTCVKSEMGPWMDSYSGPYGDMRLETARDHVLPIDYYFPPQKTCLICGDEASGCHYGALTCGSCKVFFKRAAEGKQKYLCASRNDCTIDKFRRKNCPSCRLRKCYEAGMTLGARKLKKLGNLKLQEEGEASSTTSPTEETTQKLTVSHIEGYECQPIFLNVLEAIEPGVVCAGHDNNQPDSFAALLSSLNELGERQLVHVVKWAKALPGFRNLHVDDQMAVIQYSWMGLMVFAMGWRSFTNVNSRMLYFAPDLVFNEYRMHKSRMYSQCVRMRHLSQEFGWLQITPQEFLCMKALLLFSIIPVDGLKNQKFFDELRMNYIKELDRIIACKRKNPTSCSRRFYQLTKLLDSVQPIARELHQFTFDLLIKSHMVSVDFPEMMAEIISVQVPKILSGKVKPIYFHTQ

Glucocorticoid receptor = molecular target: T3, Glucocorticoid receptor (Homo sapiens, UniProt P04150); assay: Effect on human Glucocorticoid receptor (GR) in a whole cell assay to measure functional cellular GR-antagonism (GRAF)
T3 sequence (P04150 whole entry): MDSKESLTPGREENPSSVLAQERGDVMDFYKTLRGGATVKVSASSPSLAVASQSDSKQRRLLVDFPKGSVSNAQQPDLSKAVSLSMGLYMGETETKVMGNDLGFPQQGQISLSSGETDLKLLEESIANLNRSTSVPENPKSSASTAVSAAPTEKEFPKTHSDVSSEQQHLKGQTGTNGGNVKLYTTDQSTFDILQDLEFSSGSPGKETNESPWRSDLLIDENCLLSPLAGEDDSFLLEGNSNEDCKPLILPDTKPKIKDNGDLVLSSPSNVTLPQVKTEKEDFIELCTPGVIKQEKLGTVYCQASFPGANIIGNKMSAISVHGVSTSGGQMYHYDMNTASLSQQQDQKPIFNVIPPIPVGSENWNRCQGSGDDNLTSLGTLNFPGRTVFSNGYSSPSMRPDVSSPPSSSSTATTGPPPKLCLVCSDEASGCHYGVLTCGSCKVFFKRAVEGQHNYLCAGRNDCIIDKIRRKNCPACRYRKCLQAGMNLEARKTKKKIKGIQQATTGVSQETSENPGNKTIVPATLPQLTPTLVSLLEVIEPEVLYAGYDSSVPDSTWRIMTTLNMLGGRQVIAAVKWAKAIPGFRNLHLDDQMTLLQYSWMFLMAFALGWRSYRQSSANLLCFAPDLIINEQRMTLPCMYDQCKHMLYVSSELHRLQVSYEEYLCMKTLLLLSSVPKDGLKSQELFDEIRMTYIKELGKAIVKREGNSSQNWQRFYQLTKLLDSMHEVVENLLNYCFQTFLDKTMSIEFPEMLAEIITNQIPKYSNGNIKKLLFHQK

pIC50 (Estrogen receptor)	pIC50 (Androgen receptor)	pIC50 (Glucocorticoid receptor)	Compound
< 5.00	< 5.00	7.12	COc1cccc2c1-c1ccc(NS(C)(=O)=O)cc1C(c1cccc(F)c1)O2 (stereo not drawn)
< 6.00	< 5.00	–	COc1cccc2c1-c1ccc(NS(C)(=O)=O)cc1C(c1ccc(F)cc1)O2 (stereo not drawn)
< 5.00	< 5.00	–	COc1cccc2c1-c1ccc(NS(C)(=O)=O)cc1C(c1ccc(C)cc1)O2 (stereo not drawn)
< 5.00	< 5.00	6.51	CCOc1cccc2c1-c1ccc(NS(C)(=O)=O)cc1C(c1ccccc1)O2 (stereo not drawn)

Compound	pIC50 (Estrogen receptor)	pIC50 (Androgen receptor)	pIC50 (Glucocorticoid receptor)
COc1cccc2c1-c1ccc(NS(C)(=O)=O)cc1C(c1cccs1)O2 (stereo not drawn)	< 5.00	< 5.00	7.18
